Experimental findings from ChEMBL document CHEMBL1136489 (Bioorg Med Chem Lett, 2003) are described below.

Common to all, as to type: protein-complex assay
The target in assay [1] is Protein farnesyltransferase (Homo sapiens, UniProt P49354+P49356). Nature of the assay: In vitro inhibition of farnesyl protein transferase. The gist of the method: (§1)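 Cell-free enzyme inhibition assay, run as previously described with modifications.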
Assay [2] addresses Protein farnesyl/geranylgeranyl transferase (Homo sapiens) (UniProt P49354+P49356+P53609). Nature of the assay: Selectivity for Geranylgeranyl protein transferase I compared to farnesyl protein transferase.
Assay [3] deals with Geranylgeranyl transferase type I (Homo sapiens, UniProt P49354+P53609). Nature of the assay: In vitro inhibition of Geranylgeranyl protein transferase I. The essentials:
as §1

Each structure is given as a SMILES string.

As usually defined, the IC50 is the point on the concentration scale where inhibition reaches its midpoint. Lower therefore signals greater potency. As to `CC(C)=CCC/C(C)=C/CC/C(C)=C/CC/C(C)=C/CONC(=O)C(C)P(=O)(O)O` (stereo unspecified), the IC50 in assay [1] was over 10000 nM; in assay [3] it was 151 nM. Also, the Selectivity in assay [2] is over 66.

On to `CCC(C(=O)NOC/C=C(\C)CC/C=C(\C)CC/C=C(\C)CCC=C(C)C)P(=O)(O)O` (stereo unspecified), for which the IC50 in assay [1] was over 10000 nM; in assay [3], 146 nM. This molecule had a Selectivity in assay [2] of over 68.

In assay [3], `CC(C)=CCC/C(C)=C/CC/C(C)=C/CC/C(C)=C/CONC(=O)CP(=O)(O)O` gave an IC50 of 66 nM. This counts as double-digit nanomolar.

With `CC(C)=CCC/C(C)=C/CC/C(C)=C/CC/C(C)=C/CNC(=O)C(C)P(=O)(O)O` (stereo unspecified), the values for the IC50 in assay [1] and in assay [3] were over 10000 nM and 111 nM, respectively. Also, in assay [2], the Selectivity was over 90.

Consider `CCC(C(=O)NC/C=C(\C)CC/C=C(\C)CC/C=C(\C)CCC=C(C)C)P(=O)(O)O` (stereo unspecified), for which the results for the IC50 in assay [1] and in assay [3] were over 10000 nM and 566 nM, respectively. This molecule also showed a Selectivity in assay [2] of over 18.

In the case of `CC(C)=CCC/C(C)=C/CC/C(C)=C/CC/C(C)=C/CNC(=O)CP(=O)(O)O`, the IC50 in assay [1] worked out at 5000 nM; in assay [3] it was 275 nM. Also, in assay [2], the Selectivity amounted to 18.
